{"source": "paper PMC10194330", "about": "(Virus Research, 2022)", "key": {"DENV-2 [1]": {"tested_on": "DENV-2", "assay": "Time-of-addition", "assay_type": "cell-based, Dengue virus", "conditions": "S.71 72.4 μM, POD 0.1 μM added at 6 and 12 hpi, 24 h exposure, MOI=1", "summary_of_the_method": "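BHK-21 cells infected (MOI=1, 2 h, 37 °C, 5% CO2) and washed with PBS. DMEM with 2% FBS containing test compound (72.4 µM; positive control 0.1 µM) added at 6, 12, 24 or 36 hpi, then incubated a further 24 h. Supernatant titrated by plaque assay. DMSO <0.05%. Three independent experiments, mean ± s.e.m., one-way ANOVA.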"}, "BHK-21 cells [2]": {"tested_on": "BHK-21 cells", "assay": "Cell recovery assay", "assay_type": "cell-based", "summary_of_the_method": "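BHK-21 cells on coverslips exposed 24 h to test compound. Compound then removed, monolayers washed and cultured 3 days in DMEM with 2% FBS. Cells fixed with 3.8% paraformaldehyde and nuclei stained with Hoechst 33342. Morphology imaged by differential interference contrast with a 60x objective.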"}, "BHK-21 cells [3]": {"tested_on": "BHK-21 cells", "assay": "Annexin V staining, size and granularity", "assay_type": "cell-based", "conditions": "infected or uninfected BHK-21 cells, 24 h", "summary_of_the_method": "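Infected and/or treated BHK-21 cells resuspended in binding buffer with annexin V, incubated 15 min at 4 °C, then diluted with binding buffer and centrifuged 5 min. Analysed by flow cytometry for annexin V, with cell size from forward scatter (FSC) and granularity from side scatter (SSC).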"}, "BHK-21 cells [4]": {"tested_on": "BHK-21 cells", "assay": "Fluorescence imaging of microtubules, MTOC and endoplasmic reticulum", "assay_type": "cell-based", "conditions": "for MTOC localization/detection: BHK-21 cells, 24 h treatment", "summary_of_the_method": "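BHK-21 cells on coverslips infected (MOI=1, 2 h) or mock, then treated 24 h with test compound from 6 or 12 hpi. Fixed in 3.8% paraformaldehyde. Microtubules stained with anti-α/β-tubulin and MTOC with anti-γ-tubulin; […] used as comparator. For ER imaging, cells were transfected with pmKate2-ER plasmid and infected 24 h later. Imaged with a 60x objective.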"}, "DENV-2 [5]": {"tested_on": "DENV-2", "assay": "Fluorescence imaging of dsRNA and ENV protein", "assay_type": "cell-based, Dengue virus", "conditions": "treatment at 6 and 12 hpi; S.71 72.4 µM, POD 0.1 µM", "summary_of_the_method": "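BHK-21 cells on coverslips infected with DENV-2 (MOI=1, 2 h). Test compound (72.4 µM; positive control 0.1 µM) added at 6 or 12 hpi and left 24 h. Cells washed with cytoskeleton buffer, fixed in 3.8% paraformaldehyde and immunostained for ENV (4G2) and dsRNA (J2), with tubulin and Hoechst nuclei. Imaged with a 60x objective; mean fluorescence intensity quantified. Three independent triplicate experiments; unpaired t-test.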"}, "DENV-2 [6]": {"tested_on": "DENV-2", "assay": "Post-infection plaque reduction assay", "assay_type": "cell-based, Dengue virus", "conditions": "S.71 at 50 and 100 μM, POD at 0.1 μM; six days", "summary_of_the_method": "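BHK-21 cells infected with DENV-2 (MOI=1) for 2 h at 37 °C, 5% CO2, then washed with PBS. Test compound (12.5–100 µM) added in 1.5% carboxymethylcellulose medium; positive control as log dilutions 0.1–100 µM. Incubated 6 days, then plaques counted in 3 independent assays. EC50 defined as the concentration reducing viral plaques by 50%.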"}, "BHK-21 cells [7]": {"tested_on": "BHK-21 cells", "assay": "Cytotoxicity assay", "assay_type": "cell-based"}, "DENV-2 [8]": {"tested_on": "DENV-2", "assay": "Negative-strand RNA production", "assay_type": "cell-based, Dengue virus", "conditions": "S.71 72.4 μM, POD 0.1 μM; 6 and 12 hpi"}, "ZIKV": {"tested_on": "ZIKV", "conditions": "ref Sultana et al., 2018; cited from earlier work"}, "HCV": {"tested_on": "HCV", "conditions": "ref Bost et al., 2003; cited from earlier work"}, "ER": {"tested_on": "ER", "conditions": "treatment during 2 h; ref Terasaki et al., 1986; cited from earlier work"}}, "data": [{"smiles": "COc1cc([C@@H]2c3cc4c(cc3[C@H](O)[C@H]3COC(=O)[C@H]23)OCO4)cc(OC)c1OC", "note": "[POD, Podophyllotoxin]", "values": [{"measurement": "viral yield of DENV-2", "setting": "DENV-2 [1]", "value": "effective"}, {"measurement": "recovery of cell morphology after treatment removal", "setting": "BHK-21 cells [2]; 24 h treatment, then nutrient-supplemented medium", "value": "recovered their normal morphology after three days"}, {"measurement": "nuclei after 24 h treatment", "setting": "BHK-21 cells [2]; BHK-21 cells, 24 h", "value": "pyknotic and fragmented nuclei"}, {"measurement": "cell granularity (SSC)", "setting": "BHK-21 cells [3]", "value": "increase in cell granularity"}, {"measurement": "cell size (FSC)", "setting": "BHK-21 cells [3]", "value": "changes in cell size were not observed"}, {"measurement": "phosphatidylserine exposure (annexin V)", "setting": "BHK-21 cells [3]", "value": "nor changes in phosphatidylserine exposure"}, {"measurement": "effect on rough endoplasmic reticulum", "setting": "BHK-21 cells [4]; 6 hpi or 12 hpi, infected and mock cells", "value": "ER retraction"}, {"measurement": "MTOC localization/detection", "setting": "BHK-21 cells [4]", "value": "not detected"}, {"measurement": "cell morphology and microtubule distribution", "setting": "BHK-21 cells [4]; infected and uninfected cells treated at 6 or 12 hpi, 24 h, S.71 72.4 µM, POD 0.1 µM", "value": "round morphology and fragmented microtubules"}, {"measurement": "ENV protein signal (MFI)", "setting": "DENV-2 [5]", "value": "significant decreases"}, {"measurement": "dsRNA signal (MFI)", "setting": "DENV-2 [5]", "value": "significant decreases"}, {"measurement": "viral titer in post-infection treatment", "setting": "DENV-2 [6]", "value": "effective"}, {"measurement": "concentrations at which very toxic", "setting": "BHK-21 cells [7]; CC50 could not be determined", "value": "> 1000", "unit": "nM"}, {"measurement": "effect on cells below 1 µM", "setting": "BHK-21 cells [7]; below 1 µM", "value": "cytostatic"}, {"measurement": "negative-strand RNA copies", "setting": "DENV-2 [8]", "value": "low numbers of copies"}]}, {"smiles": "COc1cc2c(c(OC)c1OC)-c1ccc(OC)c(=O)cc1[C@@H](NC(C)=O)CC2", "note": "[colchicine]", "values": [{"measurement": "ZIKV viral infection", "setting": "ZIKV", "value": "reduced"}, {"measurement": "HCV viral infection", "setting": "HCV", "value": "reduced"}]}, {"smiles": "COC(=O)Nc1nc2ccc(C(=O)c3cccs3)cc2[nH]1", "note": "[nocodazole]", "values": [{"measurement": "effect on ER", "setting": "ER", "value": "ER retraction"}, {"measurement": "MTOC localization/detection", "setting": "BHK-21 cells [4]", "value": "not detected"}, {"measurement": "ZIKV viral infection", "setting": "ZIKV", "value": "reduced"}, {"measurement": "HCV viral infection", "setting": "HCV", "value": "reduced"}]}, {"smiles": "CC(=O)O[C@H]1C(=O)[C@@]2(C)[C@H]([C@H](OC(=O)c3ccccc3)[C@]3(O)C[C@H](OC(=O)[C@H](O)[C@@H](NC(=O)c4ccccc4)c4ccccc4)C(C)=C1C3(C)C)[C@]1(OC(C)=O)CO[C@@H]1C[C@@H]2O", "note": "[paclitaxel]", "values": [{"measurement": "ZIKV viral infection", "setting": "ZIKV", "value": "reduced"}, {"measurement": "HCV viral infection", "setting": "HCV", "value": "reduced"}]}]}
